Compounds with a hit are over-represented: about 1.9% of the library has one in this group of screens.
NPY1 pot ag: potentiators or agonists of human neuropeptide Y receptor Y1. NPY-Y1 expressing cells, potentiator/agonist activation. P25929. activation, % at 3.6 µM. 220,000 compounds, 0.37% hits; in the data active = activation above about 33%, passing the limit was not always enough;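 note: cells stimulated with NPY at EC10 then isoproterenol at EC100; 0% = low agonist plus stimulus and 100% = saturating agonist plus stimulus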
Target sequence (P25929 whole entry, looked up): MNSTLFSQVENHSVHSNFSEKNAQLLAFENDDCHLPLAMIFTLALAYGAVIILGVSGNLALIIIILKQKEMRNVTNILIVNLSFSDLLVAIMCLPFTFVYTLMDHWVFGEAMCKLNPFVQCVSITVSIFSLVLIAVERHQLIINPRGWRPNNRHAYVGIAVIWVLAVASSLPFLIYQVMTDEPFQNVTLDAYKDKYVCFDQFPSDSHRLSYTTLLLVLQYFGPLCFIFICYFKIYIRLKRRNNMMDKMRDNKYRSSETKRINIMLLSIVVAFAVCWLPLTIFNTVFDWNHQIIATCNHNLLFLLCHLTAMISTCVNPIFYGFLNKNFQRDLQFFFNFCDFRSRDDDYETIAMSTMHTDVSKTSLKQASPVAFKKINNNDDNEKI
NPY Y1 blocker: antagonists of human neuropeptide Y receptor Y1; HEK293-CNG Y1 cells, membrane potential fluorescence; NPY at EC95, then isoproterenol; inhibition, % at 3.6 µM; 200,000 compounds, 1% hits; AID 1040;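 active = inhibition above the campaign mean inhibition of all tested compounds plus 3 SD, cut at about 20% in these data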;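 note: 0% = DMSO wells given NPY plus isoproterenol and 100% = isoproterenol alone without NPY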
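Material: HEK293 cells with Y1 receptor plus CNG channel; times: compound incubation 1 h at room temperature, readout 45 min post-stimulation; signal: fluorescence, membrane potential probe; read-out basis: fluorescence ratio normalized to % inhibition between controls; benchmarks: full-block control isoproterenol-only wells, zero-block control NPY plus isoproterenol wells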
NPY-Y2 antag: antagonists of human neuropeptide Y receptor Y2. P49146. inhibition, % at 2.7 µM. NPY-Y2 expressing cells, antagonist mode. 140,000 compounds, 0.99% hits; in the data active = inhibition above about 17%;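 note: 0% = vehicle with agonist challenge and 100% = reference antagonist with challenge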
NPY-Y2 PAM-ag: potentiates or activates human NPY-Y2 receptor; cells expressing NPY-Y2, potentiator/agonist read-out; 220,000 compounds, 0.45% hits; activation, % at 3.6 µM; in the data active = activation above about 27%;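 note: cells stimulated with NPY near EC25 plus isoproterenol at EC100; 0% = vehicle plus submaximal agonist and 100% = vehicle plus saturating agonist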
NPY-Y2 confirm: confirmation of human NPY-Y2 receptor potentiators or agonists; shares compounds with NPY-Y2 PAM-ag; AID 1539; cell-based NPY-Y2 potentiator/agonist assay; activation, % at 3.6 µM; 450 compounds, 20% hits; in the data active = activation above about 33%
NPY-Y1 counter: counter-screen for NPY-Y2 potentiators or agonists: NPY-Y1 potentiators or agonists; shares compounds with NPY-Y2 PAM-ag; Y1 HEK293-CNG cells, membrane potential fluorescence; activation, % at 3.6 µM; 450 compounds, 20% hits; in the data active = activation above about 45%;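 note: cells stimulated with submaximal NPY then isoproterenol with phosphodiesterase inhibitor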
NPY-Y1 ag 2: activates human NPY-Y1, counter-screen for NPY-Y2 potentiators; shares compounds with NPY-Y2 PAM-ag; HEK293 Y1-CNGC, membrane potential fluorescence, agonism; activation, % at 3.6 µM; 450 compounds, 37% hits;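 active = activation above the mean of DMSO-only control wells plus 3 SD, cut at about 18% in these data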;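 note: cells stimulated with 1 µM isoproterenol plus the PDE inhibitor Ro 20-1724; 0% = isoproterenol with DMSO and no NPY and 100% = 40 nM NPY; Y1 agonists lower the membrane potential dye signal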
CNGC inhibitor: cyclic nucleotide gated channel inhibition as counter-screen; HEK293-CNG parental, isoproterenol cAMP, membrane potential fluorescence; inhibition, % at 3.6 µM; AID 1703; shares compounds with NPY-Y2 PAM-ag; 450 compounds, 32% hits;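 active = inhibition above the control-well mean plus 3 SD of those wells, cut at about 22% in these data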;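 note: 0% = DMSO with isoproterenol and 100% = DMSO without isoproterenol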
NPY-Y2 ag 2: NPY-Y2 agonism, counter-screen for Y2 potentiators. 450 compounds, 56% hits. activation, % at 3.6 µM. shares compounds with NPY-Y2 PAM-ag. HEK293 Y2/CNGC cells, membrane potential fluorescence, agonist mode;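 active = activation above the mean of solvent-only control wells plus 3 SD, cut at about 10% in these data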;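 note: cells stimulated by isoproterenol with no NPY added so direct agonism is tested; 0% = DMSO with isoproterenol alone and 100% = NPY at EC100 plus isoproterenol; agonism lowers probe fluorescence through less cAMP and CNG channel opening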
Starred values were filed as active, the others as inactive; / = no result shown.

SMILES	NPY1 pot ag	NPY Y1 blocker	NPY-Y2 antag	NPY-Y2 PAM-ag	NPY-Y2 confirm	NPY-Y1 counter	NPY-Y1 ag 2	CNGC inhibitor	NPY-Y2 ag 2
Cc1ccc2sc(N(CCCN(C)C)C(=O)c3ccc(Br)s3)nc2c1C	29.0	16.8	/	52.2*	69.3*	77.7*	84.0*	62.4*	64.7*
Cc1ccc(-c2cnn(-c3cccc(C(F)(F)F)c3)c2N)cc1	29.5	-2.1	9.3	35.1*	52.4*	57.5*	43.8*	31.7*	59.9*
O=C(Nc1nc(-c2ccccc2)cs1)c1ccccc1NS(=O)(=O)c1ccc(F)cc1	6.4	11.5	0.2	46.1*	5.3	-7.7	-6.9	12.4	6.3
NC(=O)CSc1nnc(-c2cccs2)n1Cc1ccco1	8.5	/	/	-7.5	/	/	/	/	/
COCCNC(=O)CN(C(=O)Cn1nnc2ccccc21)c1ccc(C)c(F)c1	-9.8	2.5	2.0	-1.9	/	/	/	/	/
Cc1n[nH]c(C)c1N=Nc1ccc(Br)cc1	30.0	-8.0	/	30.7*	13.9	26.8	0.4	17.6	4.7
O=C(CCl)N=c1sccn1Cc1cccc2ccccc12	8.2	-1.6	/	26.8*	-3.8	-8.0	-10.9	14.0	3.2
O=C1CSC(c2cn(-c3ccccc3)nc2-c2cc3ccccc3oc2=O)N1Cc1ccccc1 (stereo not given)	-27.8	10.9	2.9	-14.7	/	/	/	/	/
CC(C)(C)NC(=O)CN1CCN(C(=O)CCl)CC1	9.2	10.5	/	-10.0	/	/	/	/	/
Cc1ccc(N2NC(C)(c3cccs3)NC2=S)cc1 (stereo not given)	-12.4	-1.2	-4.2	-8.3	/	/	/	/	/
Cc1ccc2[nH]c(C)c(/C=N/Nc3nc4ccccc4s3)c2c1	30.3	-11.8	-4.9	38.1*	41.8*	53.1*	31.4*	38.1*	38.5*
CN(C)CCCN(C(=O)c1ccc(Br)s1)c1nc2cc3c(cc2s1)OCO3	31.2	7.7	/	43.3*	66.5*	78.9*	55.0*	66.0*	62.9*
COc1ccc(C(C(=O)NC2CCCCC2)N(C(=O)CCl)c2ccc(C)cc2)cc1 (stereo not given)	7.9	5.5	2.3	-8.9	/	/	/	/	/
Nc1nc(CN2CCN(c3cccc(Cl)c3)CC2)nc(N2CCCc3ccccc32)n1	-59.3	12.7	16.2	-37.1	/	/	/	/	/
CC(=O)Nc1ccccc1O	-0.3	2.5	-0.1	4.9	/	/	/	/	/
CCOC(=O)c1ccc(-n2c(=S)sc3c(=O)[nH]c(C)nc32)cc1	27.7	-7.6	3.9	34.9*	6.0	11.1	11.1	-7.1	12.1*
COCCNC(=S)N/N=C1\CC(C)CC(C)(C)C1 (stereo not given)	19.5	-0.4	/	4.7	/	/	/	/	/
Cc1cc(C)nc(N2CCCC(C(=O)NCc3ccc4c(c3)OCO4)C2)n1 (stereo not given)	-5.5	7.6	/	72.4*	-9.7	-8.9	-10.8	-8.0	-3.2
CCOc1ccc(NC(=S)N(C)C)cc1	5.0	/	/	29.0	/	/	/	/	/
c1ccc2c(c1)oc1c(Nc3ccc4c(c3)OCO4)ncnc12	-11.4	3.8	5.2	-10.7	/	/	/	/	/
O=C(NN(C(=O)c1ccccc1)c1ccccc1)c1ccccc1	-0.4	/	/	-4.7	/	/	/	/	/
COc1ccc(N2C(=O)NC(NC(=O)c3ccncc3)(C(F)(F)F)C2=O)cc1 (stereo not given)	-5.6	-4.7	1.5	4.1	/	/	/	/	/
COc1ccc(Br)cc1/C=C\C(=O)NCc1cccnc1	19.9	-2.3	/	8.0	/	/	/	/	/
CN(C)C(CN=C1NS(=O)(=O)c2ccccc21)c1ccco1 (stereo not given)	15.8	-5.3	/	50.5*	-0.4	5.6	-3.1	-0.9	-3.0
c1ccc2c(c1)nnn2-c1ncnc2sc3c(c12)CCCC3	-18.4	7.8	5.6	-23.0	/	/	/	/	/
Cc1cc(C)nc(N2CCCC(C(=O)Nc3ccc4c(c3)OCO4)C2)n1 (stereo not given)	-14.8	9.8	2.6	-20.6	/	/	/	/	/
O=Nc1c(O)n(Cc2c(Cl)cccc2Cl)c2ccccc12	24.4	-4.1	6.2	34.1*	7.8	1.8	13.8	-15.8	5.1
